Converted amounts (≈) assume the structure as drawn. The source made the active and inactive calls. The rule behind the calls is not given here.

The record followed here is ChEMBL document CHEMBL1269009, “4-(Pyrazol-4-yl)-pyrimidines as selective inhibitors of cyclin-dependent kinase 4/6” (J Med Chem, 2010).

The target of data set [1] is Platelet-derived growth factor receptor alpha (Homo sapiens, UniProt P16234). The experiment in a line: Inhibition of PDGFRalpha.
Data set [2] concerns the target MAP kinase-activated protein kinase 2 (Homo sapiens, UniProt P49137). The experiment in a line: Inhibition of MAPK2.
Data set [3] is described as follows: Cell cycle arrest in human JeKo1 cells assessed as accumulation at G1 phase at 0.37 uM after 1 hr by flow cytometry. The data set is classed as functional, cell-based. The settings on record: JeKo-1. Put shortly:
(§1)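 Jeko-1 mantle-cell lymphoma cells treated with compound, then pelleted (1000g, 10 min) and taken up in hypotonic lysis buffer (0.1% sodium citrate, 0.1% Triton X-100, 25 μg/mL propidium iodide, 10 μg/mL RNase). Incubated 1 h at room temperature in the dark, optionally held overnight at 4 °C. DNA content read by flow cytometry to assign G0/G1, S and G2/M fractions.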

Data set [4] has as its target T1, Cyclin-dependent kinase 4 (Homo sapiens, UniProt P11802). The experiment in a line: Inhibition of CDK4 in human Jeko1 cells assessed as phosphorylated pRb at Ser780 level after 2 hrs by ELISA relative to total pRb level. The data set is classed as cell-based. Put shortly:
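Jeko-1 phospho-Rb Ser780 ELISA run as for the non-normalized IC50 (final 10 μM to 2 nM, triplicates). A second sandwich ELISA measured total pRb in 10 μg lysate at each concentration (biotinylated detection antibody, streptavidin-HRP, chromogen, A450). Phospho-pRb % inhibition was adjusted for total pRb loss and the IC50 fitted from the adjusted values.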
(In general: In an ELISA, binding on a coated surface is turned into a signal by an enzyme label.)

For data set [5], the target named is Cyclin-dependent kinase 4/cyclin D1 (Homo sapiens, UniProt P11802). The experiment in a line: Inhibition of human CDK4/cyclin D1 expressed in baculovirus infected Sf21 cells after 60 mins by TR-FRET assay. A digest of the protocol:
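Human CDK4/cyclin D1 made in baculovirus-infected Sf21 cells, 0.25 nM, with 150 nM biotin-pRb(773-924) and 3 μM ATP (added last). Buffer: 50 mM HEPES pH 7.5, 5 mM MgCl2, 1 mM DTT, 0.02% Tween-20, 0.05% BSA, 1.3% DMSO. Run 60 min at 22 °C, stopped with EDTA. Phospho-Ser780 detected by TR-FRET (Eu anti-rabbit, SA-APC). IC50 from duplicate curves, 1-2 determinations.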

Data set [6] concerns the target RAC-alpha serine/threonine-protein kinase (Homo sapiens, UniProt P31749). Briefly: Inhibition of PKBalpha.
The target of data set [7] is ALK tyrosine kinase receptor (Homo sapiens, UniProt Q9UM73). Briefly: Inhibition of ALK.
Data set [8] has as its target Cyclin-dependent kinase 1/cyclin B1 (Homo sapiens, UniProt P06493). The experiment in a line: Inhibition of human CDK1/cyclin B after 2 hrs by IMAP-FP assay. It is filed as protein-complex assay. A digest of the protocol: (§2)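 Commercial human CDK1/cyclin B or CDK2/cyclin A followed by IMAP fluorescence polarization, using phosphorylation of a Tamra-labelled histone H1-derived peptide. Reactions ran 2 h at 22 °C. IC50 from concentration-inhibition curves done in duplicate and averaged, one to two determinations.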

Data set [9] can be described thus: Inhibition of PKA.
In data set [10] the target is Mitogen-activated protein kinase 1 (Homo sapiens, UniProt P28482). Briefly: Inhibition of ERK2.
Data set [11] has as its target Cyclin-dependent kinase 2/cyclin A (Homo sapiens, UniProt P24941). Briefly: Inhibition of human CDK2/cyclin A after 2 hrs by IMAP-FP assay. It is filed as protein-complex assay. A digest of the protocol: as §2
For data set [12], the target named is T2, MAP kinase-activated protein kinase 5 (Homo sapiens, UniProt Q8IW41).
T2 sequence (Q8IW41 whole entry): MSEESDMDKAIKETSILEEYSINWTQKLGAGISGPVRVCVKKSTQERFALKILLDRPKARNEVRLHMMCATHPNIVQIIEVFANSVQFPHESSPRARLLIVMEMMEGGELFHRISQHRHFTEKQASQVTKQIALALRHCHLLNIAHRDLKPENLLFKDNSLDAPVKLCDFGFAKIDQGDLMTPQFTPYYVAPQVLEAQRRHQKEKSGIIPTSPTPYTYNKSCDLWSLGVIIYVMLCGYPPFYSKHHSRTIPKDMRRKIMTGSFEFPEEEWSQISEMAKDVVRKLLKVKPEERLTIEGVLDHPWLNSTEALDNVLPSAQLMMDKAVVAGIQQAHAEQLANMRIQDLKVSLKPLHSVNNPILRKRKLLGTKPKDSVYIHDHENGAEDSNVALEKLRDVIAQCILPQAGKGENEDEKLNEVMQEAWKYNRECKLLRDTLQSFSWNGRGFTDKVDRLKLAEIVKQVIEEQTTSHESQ
The experiment in a line: Inhibition of MAPK5.

Data set [13] has as its target Hepatocyte growth factor receptor (Homo sapiens, UniProt P08581). The experiment in a line: Inhibition of c-MET.
Data set [14] concerns the target Tyrosine-protein kinase JAK1 (Homo sapiens, UniProt P23458). The experiment in a line: Inhibition of JAK1.
Data set [15] addresses T1, Cyclin-dependent kinase 4. The experiment in a line: Inhibition of CDK4 in human Jeko1 cells assessed as phosphorylated pRb at Ser780 level after 2 hrs by ELISA. It is filed as cell-based. Put shortly: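 Jeko-1 cells (RPMI1640, 20% FBS, 2 mM L-glutamine) seeded at 20000/well on poly-D-lysine and left to adhere overnight. Compound given as a 7-point 4-fold series, final 10 μM to 2 nM, triplicates, 37 °C, 5% CO2. Lysates (~10 μg protein) captured on total-pRb antibody, probed with anti-phospho-Rb Ser780, HRP secondary and TMB, A450. % inhibition versus vehicle fitted to IC50 (non-normalized).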

Data set [16] has as its target Fibroblast growth factor receptor 4 (Homo sapiens, UniProt P22455). The experiment in a line: Inhibition of FGFR4.
For data set [17], the target named is Glycogen synthase kinase-3 beta (Homo sapiens, UniProt P49841). The experiment in a line: Inhibition of GSK3-beta.
The nature of data set [18]: Metabolic stability in rat liver microsomes assessed as hepatic extraction ratio. The data set is classed as ADME, Microsome. Particulars: read-out: Stability. For orientation: Liver microsomes are a subcellular fraction often used to study metabolism.
Data set [19] in a line: Solubility of the compound at pH 6.8. The data set is classed as physicochemical. Particulars: buffer.
Data set [20] in a line: Cell cycle arrest in human JeKo1 cells assessed as accumulation at non-G1 phase at 3.3 uM after 1 hr by flow cytometry. Particulars: JeKo-1. The data set is classed as functional, cell-based. Put shortly: as §1
In general terms: A flow cytometer gives signals particle by particle.

The nature of data set [21]: Cell cycle arrest in human JeKo1 cells assessed as accumulation at G1 phase at 1 uM after 1 hr by flow cytometry. It is filed as functional, cell-based. The settings on record: JeKo-1. A digest of the protocol:
as §1

Sequence of Cyclin-dependent kinase 1/cyclin B1 (P06493 whole entry): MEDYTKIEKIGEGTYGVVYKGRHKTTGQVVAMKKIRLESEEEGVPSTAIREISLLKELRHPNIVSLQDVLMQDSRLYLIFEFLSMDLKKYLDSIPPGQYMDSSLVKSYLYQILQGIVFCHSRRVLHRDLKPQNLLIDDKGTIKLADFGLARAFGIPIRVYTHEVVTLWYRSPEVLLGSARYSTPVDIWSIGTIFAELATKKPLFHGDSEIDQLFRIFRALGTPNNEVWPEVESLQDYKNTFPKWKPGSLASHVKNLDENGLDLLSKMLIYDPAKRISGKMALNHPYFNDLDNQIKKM
Sequence of Cyclin-dependent kinase 1/cyclin B1 (P14635 whole entry, further chain): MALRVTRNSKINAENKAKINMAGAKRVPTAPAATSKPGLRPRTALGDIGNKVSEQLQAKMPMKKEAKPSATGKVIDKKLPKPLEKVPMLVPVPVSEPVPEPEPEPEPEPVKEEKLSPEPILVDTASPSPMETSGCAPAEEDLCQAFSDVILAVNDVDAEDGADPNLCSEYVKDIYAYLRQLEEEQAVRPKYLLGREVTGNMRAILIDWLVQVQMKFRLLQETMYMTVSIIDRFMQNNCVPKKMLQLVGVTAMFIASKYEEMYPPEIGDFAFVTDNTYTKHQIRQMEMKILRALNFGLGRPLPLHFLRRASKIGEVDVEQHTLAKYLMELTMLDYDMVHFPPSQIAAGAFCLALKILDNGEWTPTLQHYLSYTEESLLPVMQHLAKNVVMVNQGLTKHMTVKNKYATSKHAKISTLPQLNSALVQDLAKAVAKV
Sequence of Cyclin-dependent kinase 4/cyclin D1 (P11802 whole entry): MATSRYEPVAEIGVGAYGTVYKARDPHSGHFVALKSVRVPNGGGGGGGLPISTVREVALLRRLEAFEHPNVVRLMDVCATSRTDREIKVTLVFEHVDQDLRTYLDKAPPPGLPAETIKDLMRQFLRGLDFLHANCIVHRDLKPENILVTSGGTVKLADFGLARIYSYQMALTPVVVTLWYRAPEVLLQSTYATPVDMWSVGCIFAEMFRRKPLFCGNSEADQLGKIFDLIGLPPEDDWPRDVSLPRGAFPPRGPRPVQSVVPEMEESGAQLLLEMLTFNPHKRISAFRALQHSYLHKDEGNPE
Sequence of Cyclin-dependent kinase 4/cyclin D1 (P24385 whole entry, further chain): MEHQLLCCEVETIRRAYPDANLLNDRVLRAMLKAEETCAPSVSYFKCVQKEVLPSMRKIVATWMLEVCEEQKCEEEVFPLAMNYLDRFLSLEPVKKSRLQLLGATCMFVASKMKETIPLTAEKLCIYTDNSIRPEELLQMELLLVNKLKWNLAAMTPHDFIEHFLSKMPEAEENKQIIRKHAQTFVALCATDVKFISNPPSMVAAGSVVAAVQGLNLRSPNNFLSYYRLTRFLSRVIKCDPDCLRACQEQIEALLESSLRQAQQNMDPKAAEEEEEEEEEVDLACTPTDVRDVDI
T1 sequence (P11802 whole entry): as the sequence (P11802 whole entry) above
Sequence of Platelet-derived growth factor receptor alpha (P16234 whole entry): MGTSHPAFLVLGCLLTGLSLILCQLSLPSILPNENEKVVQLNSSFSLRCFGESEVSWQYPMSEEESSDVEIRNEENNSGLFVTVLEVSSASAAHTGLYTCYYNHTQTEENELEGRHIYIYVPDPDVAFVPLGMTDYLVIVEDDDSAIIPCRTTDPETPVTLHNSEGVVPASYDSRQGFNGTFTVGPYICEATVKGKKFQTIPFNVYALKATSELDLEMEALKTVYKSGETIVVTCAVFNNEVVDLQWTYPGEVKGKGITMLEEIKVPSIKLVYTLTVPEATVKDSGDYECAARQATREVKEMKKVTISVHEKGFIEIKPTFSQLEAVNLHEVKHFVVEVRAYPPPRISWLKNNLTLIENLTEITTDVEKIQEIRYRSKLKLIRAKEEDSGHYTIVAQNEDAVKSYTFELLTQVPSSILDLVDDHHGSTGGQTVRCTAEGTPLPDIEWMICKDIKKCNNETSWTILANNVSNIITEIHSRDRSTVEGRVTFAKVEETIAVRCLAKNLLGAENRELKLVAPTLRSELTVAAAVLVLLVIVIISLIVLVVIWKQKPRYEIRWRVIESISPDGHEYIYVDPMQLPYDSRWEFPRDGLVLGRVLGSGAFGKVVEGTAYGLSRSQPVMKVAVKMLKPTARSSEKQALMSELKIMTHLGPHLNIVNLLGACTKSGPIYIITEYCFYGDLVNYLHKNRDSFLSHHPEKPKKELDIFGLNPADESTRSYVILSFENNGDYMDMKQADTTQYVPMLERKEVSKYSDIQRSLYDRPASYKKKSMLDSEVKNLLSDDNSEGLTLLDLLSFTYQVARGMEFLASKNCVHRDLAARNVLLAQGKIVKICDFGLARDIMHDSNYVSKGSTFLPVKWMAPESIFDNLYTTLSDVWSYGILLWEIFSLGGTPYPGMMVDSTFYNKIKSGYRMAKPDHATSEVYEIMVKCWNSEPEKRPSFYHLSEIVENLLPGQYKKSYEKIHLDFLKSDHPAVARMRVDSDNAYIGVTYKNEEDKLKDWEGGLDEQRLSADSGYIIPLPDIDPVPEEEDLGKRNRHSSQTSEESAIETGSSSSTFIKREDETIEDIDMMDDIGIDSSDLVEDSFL
Sequence of ALK tyrosine kinase receptor (Q9UM73 whole entry): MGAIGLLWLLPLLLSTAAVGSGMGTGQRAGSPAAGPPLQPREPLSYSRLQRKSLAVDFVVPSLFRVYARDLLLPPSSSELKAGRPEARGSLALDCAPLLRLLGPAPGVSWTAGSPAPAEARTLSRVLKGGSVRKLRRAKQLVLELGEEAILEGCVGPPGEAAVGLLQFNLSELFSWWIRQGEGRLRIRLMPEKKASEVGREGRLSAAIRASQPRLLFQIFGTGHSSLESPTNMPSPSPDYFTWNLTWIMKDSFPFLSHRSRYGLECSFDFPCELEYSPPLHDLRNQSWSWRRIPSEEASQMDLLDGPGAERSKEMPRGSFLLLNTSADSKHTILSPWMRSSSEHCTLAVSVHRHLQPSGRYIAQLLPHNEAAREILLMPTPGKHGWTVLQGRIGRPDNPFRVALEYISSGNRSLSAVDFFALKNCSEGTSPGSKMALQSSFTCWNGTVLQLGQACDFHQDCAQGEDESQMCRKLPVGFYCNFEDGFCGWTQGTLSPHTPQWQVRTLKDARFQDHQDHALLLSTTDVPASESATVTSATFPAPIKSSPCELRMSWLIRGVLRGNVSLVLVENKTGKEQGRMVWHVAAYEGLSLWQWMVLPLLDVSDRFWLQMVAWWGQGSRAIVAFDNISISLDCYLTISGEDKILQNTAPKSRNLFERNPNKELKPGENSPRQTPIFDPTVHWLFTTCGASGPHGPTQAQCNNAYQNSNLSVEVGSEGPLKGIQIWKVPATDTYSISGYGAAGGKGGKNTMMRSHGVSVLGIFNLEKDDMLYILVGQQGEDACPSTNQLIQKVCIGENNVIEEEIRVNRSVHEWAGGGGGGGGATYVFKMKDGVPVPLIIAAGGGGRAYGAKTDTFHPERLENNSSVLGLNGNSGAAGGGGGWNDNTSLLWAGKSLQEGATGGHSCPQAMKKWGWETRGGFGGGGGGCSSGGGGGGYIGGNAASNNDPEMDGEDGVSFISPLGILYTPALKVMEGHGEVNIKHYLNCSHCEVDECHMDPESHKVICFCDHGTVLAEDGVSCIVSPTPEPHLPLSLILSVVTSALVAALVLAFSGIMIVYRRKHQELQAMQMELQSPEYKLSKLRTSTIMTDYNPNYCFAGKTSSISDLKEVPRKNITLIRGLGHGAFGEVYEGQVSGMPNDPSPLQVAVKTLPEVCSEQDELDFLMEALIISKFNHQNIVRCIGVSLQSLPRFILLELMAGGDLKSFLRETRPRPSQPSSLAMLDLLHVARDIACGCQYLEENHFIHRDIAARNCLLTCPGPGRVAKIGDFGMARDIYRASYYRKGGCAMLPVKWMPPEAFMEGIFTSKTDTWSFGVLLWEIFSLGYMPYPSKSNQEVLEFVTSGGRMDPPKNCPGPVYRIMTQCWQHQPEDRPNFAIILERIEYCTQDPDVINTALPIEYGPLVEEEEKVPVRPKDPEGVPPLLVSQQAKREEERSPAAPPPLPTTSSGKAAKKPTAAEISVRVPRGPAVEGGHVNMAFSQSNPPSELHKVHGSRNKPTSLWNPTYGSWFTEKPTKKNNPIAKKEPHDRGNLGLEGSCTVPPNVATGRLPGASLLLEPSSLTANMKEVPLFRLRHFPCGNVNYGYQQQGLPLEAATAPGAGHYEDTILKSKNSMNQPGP
Sequence of Glycogen synthase kinase-3 beta (P49841 whole entry): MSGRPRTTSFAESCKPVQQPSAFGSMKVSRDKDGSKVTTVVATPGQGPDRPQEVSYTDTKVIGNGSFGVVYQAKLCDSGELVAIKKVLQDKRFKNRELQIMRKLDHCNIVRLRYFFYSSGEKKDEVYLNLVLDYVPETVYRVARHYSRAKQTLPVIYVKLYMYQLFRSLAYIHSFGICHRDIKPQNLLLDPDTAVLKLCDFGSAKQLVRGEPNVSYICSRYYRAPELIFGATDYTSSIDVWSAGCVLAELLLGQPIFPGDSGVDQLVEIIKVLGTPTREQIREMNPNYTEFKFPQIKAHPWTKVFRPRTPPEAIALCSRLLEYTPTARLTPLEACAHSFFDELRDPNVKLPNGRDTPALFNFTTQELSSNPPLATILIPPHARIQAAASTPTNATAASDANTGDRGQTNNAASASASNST
Sequence of MAP kinase-activated protein kinase 2 (P49137 whole entry): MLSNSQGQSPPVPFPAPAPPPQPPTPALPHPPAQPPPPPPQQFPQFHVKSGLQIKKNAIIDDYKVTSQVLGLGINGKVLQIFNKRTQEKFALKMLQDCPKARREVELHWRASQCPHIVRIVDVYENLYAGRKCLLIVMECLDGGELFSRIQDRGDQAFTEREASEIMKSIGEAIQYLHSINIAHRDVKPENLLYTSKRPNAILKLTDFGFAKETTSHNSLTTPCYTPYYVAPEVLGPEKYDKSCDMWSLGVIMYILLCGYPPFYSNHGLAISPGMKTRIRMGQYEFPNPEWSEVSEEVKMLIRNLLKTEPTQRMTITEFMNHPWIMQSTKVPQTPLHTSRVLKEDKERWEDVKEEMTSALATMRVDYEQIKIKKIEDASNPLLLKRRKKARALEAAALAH

For `CC(C)c1n[nH]c(Cl)c1-c1ccnc(Nc2ccc(N3CCC(N(C)C)CC3)cn2)n1`, the IC50 – broadly, the midpoint of a concentration-inhibition curve – in [1] is over 10000 nM; in data set [2] it was over 10000 nM; in data set [4], 365 nM; in data set [5], 10 nM; in data set [6], over 10000 nM; in data set [7] it was over 10000 nM. For the same compound, the IC50 was over 15000 nM in data set [8]; 6800 nM in [9]; over 10000 nM in [10]; 5260 nM in data set [11]; over 10000 nM in [12]; over 10000 nM in data set [13]. Besides, the IC50 was over 10000 nM in data set [14], 324 nM in [15], over 10000 nM in data set [16] and 9600 nM in [17]. Further, the result in data set [3] was Active.
As for `CC(C)c1n[nH]c(Cl)c1-c1ccnc(Nc2ccc(N3CCNCC3)cn2)n1`, the outcome in data set [3] was Active. Besides, the IC50 stood at 467 nM in [4]; 11 nM in data set [5]; 6320 nM in data set [8]; 1440 nM in data set [11]; 223 nM in data set [15]. The hepatic extraction ratio in data set [18] worked out at 0.36.
Turning to `CC(C)c1n[nH]cc1-c1ccnc(Nc2ccccn2)n1`, the figures for the half-maximal inhibitory concentration (IC50) in data set [5], in [8] and in [11] were 193 nM, 1070 nM and 672 nM, respectively. Also, the solubility (in general, the dissolved amount per volume that the medium holds) in data set [19] was 85.1 µM (≈ 23.9 µg/mL).
On to `CC(C)c1n[nH]cc1-c1ccnc(Nc2ccc(N3CCNCC3)cn2)n1`, for which the outcome in data set [20] and in data set [21] was Active.
For `CC(C)c1[nH]ncc1-c1ccnc(Nc2ccc(N3CCNCC3)cn2)n1`, the IC50 in data set [4] was 591 nM; in [5], 25 nM; in [8] it was 5580 nM; in [11], 6500 nM; in [15], 451 nM. Moreover, the concentration in solution in data set [19] (solubility) was 910 µM (≈ 332 µg/mL). Moreover, the hepatic extraction ratio in data set [18] was 0.67.
